# Sampled rows, rich in hits. Any-hit rate of the full collection: about 4.6%.
# Hck-Nef inh = inhibitors of human Hck kinase activated by Nef. 0.68% of 220,000 active. Recombinant Hck-YEEI plus Nef, Z-Lyte FRET kinase assay. AID 463187. inhibition, % at 20 µM. P08631;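 active means Hck-Nef kinase inhibition above about 50%, limit read from the data; inactive means inhibition below that limit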
# RAM inhibit = inhibitors of the yeast RAM network; S. cerevisiae dse1pr::URA3 reporter, 5-FOA growth OD615, 2 d; analog-sensitive cbk1-as2 kinase mutant strain; 1.8% of 190,000 active; inhibition, % at 50 µM; AID 868;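 active means inhibition above a set limit, 3 SD over mean compound inhibition, cut at about 8.4% in these data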;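 further: inhibition rescues growth on 5-FOA so higher OD means more RAM inhibition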
# WT yeast gro inh = growth inhibition of WT yeast, mitochondrial fusion screen; AID 1362; mitochondrial fusion phenotypic screen, WT strain; 2.1% of 190,000 active; inhibition, % at 10 µM; in the data active means inhibition above about 58%; tested in S. cerevisiae
# p47phox inh = inhibitors of human p47phox binding | P14598 | p47phox/p22phox peptide binding, fluorescence polarization, 2 h | inhibition, % at 24.7 µM | 0.53% of 220,000 active;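 active means inhibition above about 30%, limit read from the data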
# Target sequence (P14598 whole entry, looked up): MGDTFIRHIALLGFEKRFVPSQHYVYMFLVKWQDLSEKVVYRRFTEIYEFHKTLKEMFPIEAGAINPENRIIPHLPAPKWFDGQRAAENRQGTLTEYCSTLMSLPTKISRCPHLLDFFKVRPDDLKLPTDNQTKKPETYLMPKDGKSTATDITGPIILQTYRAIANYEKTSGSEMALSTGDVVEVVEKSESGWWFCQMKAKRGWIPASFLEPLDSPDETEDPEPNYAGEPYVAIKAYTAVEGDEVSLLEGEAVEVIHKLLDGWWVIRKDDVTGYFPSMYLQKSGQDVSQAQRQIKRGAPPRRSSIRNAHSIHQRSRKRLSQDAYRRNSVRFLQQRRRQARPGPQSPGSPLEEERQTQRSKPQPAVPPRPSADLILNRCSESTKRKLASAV
# Calb biofilm kill = mixture kills Candida albicans biofilm cells; 0.02% of 120,000 active; AID 1242; inhibition, % at 7.6 µM; C. albicans biofilm persisters + clotrimazole, fluorescence viability; primary screen in compound mixtures of four per well;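 further: compounds exposed to preformed 24 h biofilms for 48 h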
#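 Test system: C. albicans CAF4-2 wild-type biofilms; buffer or medium: RPMI/MOPS medium, pH 7.0; schedule: 24 h biofilm formation, then 48 h compound exposure, 37 °C; detection: Alamar Blue fluorescence; measure: percent inhibition of biofilm viability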
# Arbovirus inh = blocks arbovirus infection; 0.37% of 200,000 active; inhibition, % at 10 µM; arbovirus infection cell-based antiviral screen; in the data active means inhibition above about 30%
# Hck-Nef confirm = Hck-Nef kinase inhibition, confirmation. shares compounds with Hck-Nef inh. 28% of 1,300 active. Recombinant Hck-YEEI:Nef, Z-Lyte FRET kinase assay. calls only at 10 µM;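 active means average inhibition of at least 50%, with Z-scores no higher than 3 in both the phospho-tyrosine peptide and fluorescence counterscreens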
# A number is an active result; - = inactive; . = no result shown; + = active, no number.
SMILES,Hck-Nef inh,RAM inhibit,WT yeast gro inh,p47phox inh,Calb biofilm kill,Arbovirus inh,Hck-Nef confirm
CCc1c(C)nc2c(C)cccc2c1SCCC#N,-,-,-,-,-,-,.
CN(C)c1ccc(C(CNS(=O)(=O)c2ccc(F)c(F)c2)c2c[nH]c3ccccc23)cc1 (centres undefined),-,-,74,-,-,-,.
CCCCc1c(C(=O)O)cc(OC)cc1C(=O)O,-,-,-,-,-,-,.
O=C(O)c1cc(-c2cccnc2)nc2ccc(Br)cc12,-,-,-,-,-,-,.
CSc1ccccc1NC(=O)c1cc(-c2cccnc2)nc2ccc(Br)cc12,57,-,-,31,-,-,-
COc1cc(CNn2cn[nH]c2=S)cc(Cl)c1OCc1ccc(F)cc1,-,-,66,-,-,-,.
O=C(O)CCC(=O)NNc1ncnc2ccccc12,52,-,-,-,-,-,-
O=C(COc1ccc(S(=O)(=O)N2CCCCC2)cc1)NCc1cccnc1,-,-,-,35.0,.,-,.
Cc1ccc2nc3c(cc(C(=O)NCC4CCCO4)c(=N)n3CCCOC(C)C)c(=O)n2c1 (centres undefined),181.5,-,-,-,.,-,-
COc1c(-c2ccc(O)cc2)oc2cc(O)cc(O)c2c1=O,53,.,.,-,-,.,-
CC(C(=O)Nc1ccccc1-c1ccccc1)N(C)Cc1nc2ccccc2c(=O)[nH]1 (centres undefined),-,-,-,-,-,-,.
CC(C(=O)O)N1C(=O)/C(=C/C=C/c2ccco2)SC1=S (centres undefined),68.9,-,-,.,.,-,.
Cc1ccc(/C=N/NC(=O)CNC(=O)Cc2ccccc2)o1,-,-,-,-,-,-,.
C=CCn1c(SCC(=O)Nc2cc(C)c(Cl)cc2OC)nnc1-c1ccco1,-,-,-,-,.,-,.
Cc1ccc(S(=O)(=O)Nc2ccc(N=Nc3ccc(O)cc3)cc2)cc1,-,11,71,-,-,-,.
COc1cc(/C=C2\SC(=N)N(c3ccc(F)cc3)C2=O)ccc1O,77,-,-,-,-,-,-
CCOc1ccc(C2C=C(c3ccc(C)cc3)Nc3nnnn32)cc1 (centres undefined),-,-,-,-,.,-,.
COc1ccccc1OCC(O)Cn1c(=N)n(Cc2ccccc2)c2ccccc21 (centres undefined),-,-,-,-,.,-,.
C=CCn1cc(/C=N/N2C(=O)C3C4C=CC(C4)C3C2=O)c2ccccc21 (centres undefined),-,-,-,-,-,-,.
Cn1cc(CN2CCC(C(O)c3cccs3)CC2)c(-c2cccc(Cl)c2)n1 (centres undefined),-,-,-,-,-,-,.
CC(=O)c1cn(-c2ccc(Cl)cc2)c(=O)n(Cc2ccc(F)cc2)c1=O,-,-,-,-,-,-,.
O=c1[nH]c(=S)[nH]c(O)c1N=Nc1ccc(-c2ccccc2)cc1[N+](=O)[O-],68.4,-,-,70.0,-,-,-
Cc1c(N=C2C=CC(=O)c3ccccc32)c(=O)n(-c2ccccc2)n1C,50.6,-,-,-,-,-,-
COCC(C)OC(=O)/C(C#N)=C\c1coc2ccc(C)cc2c1=O (centres undefined),97.9,-,-,-,-,-,+
CCC(C)C(NC(=O)c1ccccc1NC(=O)c1ccc(OC)cc1)C(=O)NCc1ccco1 (centres undefined),69,-,-,50,.,-,+
SMILES,Hck-Nef inh,RAM inhibit,WT yeast gro inh,p47phox inh,Calb biofilm kill,Arbovirus inh,Hck-Nef confirm
Cc1nnc(SCC(=O)N2N=C(c3ccc(Cl)cc3)CC2c2ccco2)[nH]c1=O (centres undefined),50.4,-,-,-,-,-,-
O=S(=O)(c1cccs1)N1CCC(CO)(Cc2cccc(F)c2)CC1,-,-,-,-,-,-,.
C/C(=N/NC(=O)c1cc2ccccc2cc1O)C1C(=O)c2ccccc2C1=O,82.3,-,-,-,.,-,+
CCS/C(N)=N/N=C/c1cc(C)ccc1O,51,-,-,-,.,-,-
CCOC(=O)c1c(NC(=S)Nc2ccc(Cl)cc2)sc(C)c1C,-,-,-,-,.,-,.
CC12CCC(C(=O)N3CCCCCC3)(OC1=O)C2(C)C (centres undefined),-,-,-,-,.,-,.
CCOc1ccc(C(=O)Nc2ccccc2-c2ccccc2)cc1Cl,-,-,-,-,.,-,.

# Source: PubChem (several laboratories)
